The M2OR odorant receptor database

Key:
Details in all cases: stereoisomer not certain
UniProt Q8VGX8 = target: T1, UniProt Q8VGX8
T1 sequence (whole entry): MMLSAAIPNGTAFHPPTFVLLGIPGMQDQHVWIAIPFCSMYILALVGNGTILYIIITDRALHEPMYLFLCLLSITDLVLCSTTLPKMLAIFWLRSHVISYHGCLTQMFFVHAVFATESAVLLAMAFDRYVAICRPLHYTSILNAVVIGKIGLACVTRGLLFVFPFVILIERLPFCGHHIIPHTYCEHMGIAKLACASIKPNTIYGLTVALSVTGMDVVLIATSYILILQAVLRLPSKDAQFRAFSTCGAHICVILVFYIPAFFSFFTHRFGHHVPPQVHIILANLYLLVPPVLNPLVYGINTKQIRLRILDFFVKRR
Summary of the method: (§1)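 Assay methods differ from source to source, frequently being transient luciferase assays in mammalian cell lines. For each receptor–molecule pair, the label responsive (active) applies when the original authors judged the measured signal statistically different from baseline, and non-responsive (inactive) applies otherwise.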

UniProt Q8VGY6 = target: T2, UniProt Q8VGY6
T2 sequence (whole entry): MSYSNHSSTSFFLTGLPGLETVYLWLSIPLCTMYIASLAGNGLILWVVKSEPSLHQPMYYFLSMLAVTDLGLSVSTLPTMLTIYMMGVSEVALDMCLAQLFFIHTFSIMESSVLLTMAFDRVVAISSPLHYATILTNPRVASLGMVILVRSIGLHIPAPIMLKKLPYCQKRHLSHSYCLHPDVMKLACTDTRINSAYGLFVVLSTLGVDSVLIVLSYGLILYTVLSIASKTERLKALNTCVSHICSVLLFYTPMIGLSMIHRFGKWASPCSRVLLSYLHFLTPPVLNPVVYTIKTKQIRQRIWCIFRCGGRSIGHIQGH
Summary of the method: as §1

UniProt Q8VGZ2 = target: T3, UniProt Q8VGZ2
T3 sequence (whole entry): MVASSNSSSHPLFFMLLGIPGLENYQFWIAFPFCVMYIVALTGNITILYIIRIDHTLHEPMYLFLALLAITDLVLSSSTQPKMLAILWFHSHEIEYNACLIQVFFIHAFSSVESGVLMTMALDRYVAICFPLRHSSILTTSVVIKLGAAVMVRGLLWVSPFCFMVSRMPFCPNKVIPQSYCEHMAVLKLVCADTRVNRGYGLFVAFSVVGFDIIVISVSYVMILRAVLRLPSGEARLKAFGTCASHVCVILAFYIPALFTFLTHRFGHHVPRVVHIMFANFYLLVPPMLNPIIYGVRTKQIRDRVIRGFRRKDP
Summary of the method: as §1

UniProt Q8VGZ7 = target: T4, UniProt Q8VGZ7
T4 sequence (whole entry): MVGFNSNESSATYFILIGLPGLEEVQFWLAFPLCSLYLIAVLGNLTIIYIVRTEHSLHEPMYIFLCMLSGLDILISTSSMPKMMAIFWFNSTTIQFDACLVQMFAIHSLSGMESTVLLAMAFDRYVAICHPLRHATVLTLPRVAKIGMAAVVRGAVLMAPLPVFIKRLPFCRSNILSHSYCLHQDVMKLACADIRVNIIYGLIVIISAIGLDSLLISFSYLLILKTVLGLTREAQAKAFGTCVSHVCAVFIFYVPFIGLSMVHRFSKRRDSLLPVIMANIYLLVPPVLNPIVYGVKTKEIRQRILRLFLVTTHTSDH
Summary of the method: as §1

UniProt Q8VH10 = target: T5, UniProt Q8VH10
T5 sequence (whole entry): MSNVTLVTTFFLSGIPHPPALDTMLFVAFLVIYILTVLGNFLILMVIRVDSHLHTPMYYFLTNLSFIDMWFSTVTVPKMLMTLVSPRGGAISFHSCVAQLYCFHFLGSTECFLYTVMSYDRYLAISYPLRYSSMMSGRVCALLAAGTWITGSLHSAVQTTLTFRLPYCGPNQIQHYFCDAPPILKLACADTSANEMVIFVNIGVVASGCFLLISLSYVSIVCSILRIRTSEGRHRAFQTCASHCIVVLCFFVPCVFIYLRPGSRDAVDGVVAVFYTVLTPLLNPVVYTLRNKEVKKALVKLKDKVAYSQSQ
Summary of the method: as §1

UniProt Q8VH16 = target: T6, UniProt Q8VH16
T6 sequence (whole entry): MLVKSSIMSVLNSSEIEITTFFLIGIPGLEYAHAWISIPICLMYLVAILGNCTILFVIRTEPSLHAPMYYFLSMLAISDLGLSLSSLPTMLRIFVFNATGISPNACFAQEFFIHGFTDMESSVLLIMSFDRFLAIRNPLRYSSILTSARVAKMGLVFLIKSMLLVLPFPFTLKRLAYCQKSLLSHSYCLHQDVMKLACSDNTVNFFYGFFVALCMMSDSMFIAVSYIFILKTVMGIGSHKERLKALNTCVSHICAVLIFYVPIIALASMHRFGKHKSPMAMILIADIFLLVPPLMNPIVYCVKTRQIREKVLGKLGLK
Summary of the method: as §1

UniProt Q8VH20 = target: T7, UniProt Q8VH20
T7 sequence (whole entry): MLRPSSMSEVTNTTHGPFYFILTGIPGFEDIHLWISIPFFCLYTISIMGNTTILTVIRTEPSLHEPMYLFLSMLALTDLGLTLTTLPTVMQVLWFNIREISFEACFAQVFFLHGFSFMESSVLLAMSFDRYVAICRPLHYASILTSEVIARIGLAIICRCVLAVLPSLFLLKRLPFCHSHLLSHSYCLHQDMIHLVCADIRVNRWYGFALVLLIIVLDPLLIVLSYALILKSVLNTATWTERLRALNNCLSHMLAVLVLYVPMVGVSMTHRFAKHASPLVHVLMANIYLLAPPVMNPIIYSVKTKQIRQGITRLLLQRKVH
Summary of the method: as §1

UniProt Q8VH21 = target: T8, UniProt Q8VH21
T8 sequence (whole entry): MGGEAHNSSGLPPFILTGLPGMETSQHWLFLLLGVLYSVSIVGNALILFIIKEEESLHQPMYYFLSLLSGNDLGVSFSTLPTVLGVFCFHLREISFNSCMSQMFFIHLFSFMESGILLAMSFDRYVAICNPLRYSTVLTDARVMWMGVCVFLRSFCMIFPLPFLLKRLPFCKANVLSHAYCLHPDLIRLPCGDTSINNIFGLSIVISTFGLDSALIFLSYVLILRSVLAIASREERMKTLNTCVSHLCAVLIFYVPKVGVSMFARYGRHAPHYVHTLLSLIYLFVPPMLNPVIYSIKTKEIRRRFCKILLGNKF
Summary of the method: as §1

UniProt Q924H8 = target: T9, UniProt Q924H8
T9 sequence (whole entry): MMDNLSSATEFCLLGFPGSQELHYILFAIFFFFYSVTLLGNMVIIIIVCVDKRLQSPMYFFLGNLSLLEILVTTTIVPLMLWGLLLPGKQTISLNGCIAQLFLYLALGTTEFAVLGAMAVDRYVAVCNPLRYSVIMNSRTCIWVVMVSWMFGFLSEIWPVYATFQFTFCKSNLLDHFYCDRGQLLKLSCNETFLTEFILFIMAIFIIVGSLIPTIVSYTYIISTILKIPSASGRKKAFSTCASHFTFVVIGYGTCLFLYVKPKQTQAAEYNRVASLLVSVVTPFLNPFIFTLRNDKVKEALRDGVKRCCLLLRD
Summary of the method: as §1

UniProt Q9EPN9 = target: T10, UniProt Q9EPN9
T10 sequence (whole entry): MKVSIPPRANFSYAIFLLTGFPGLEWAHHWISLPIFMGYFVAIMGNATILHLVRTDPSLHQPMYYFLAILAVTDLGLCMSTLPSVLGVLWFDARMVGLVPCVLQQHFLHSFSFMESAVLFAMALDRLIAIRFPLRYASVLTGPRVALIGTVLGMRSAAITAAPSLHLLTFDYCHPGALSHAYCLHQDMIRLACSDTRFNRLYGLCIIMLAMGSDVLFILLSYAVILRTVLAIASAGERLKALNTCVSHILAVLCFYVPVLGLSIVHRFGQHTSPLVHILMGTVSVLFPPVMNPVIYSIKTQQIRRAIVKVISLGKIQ
Summary of the method: as §1

UniProt Q9R0K2 = target: UniProt Q9R0K2
UniProt Q9R0K2, sequence (Q9R0K2 as listed by the source): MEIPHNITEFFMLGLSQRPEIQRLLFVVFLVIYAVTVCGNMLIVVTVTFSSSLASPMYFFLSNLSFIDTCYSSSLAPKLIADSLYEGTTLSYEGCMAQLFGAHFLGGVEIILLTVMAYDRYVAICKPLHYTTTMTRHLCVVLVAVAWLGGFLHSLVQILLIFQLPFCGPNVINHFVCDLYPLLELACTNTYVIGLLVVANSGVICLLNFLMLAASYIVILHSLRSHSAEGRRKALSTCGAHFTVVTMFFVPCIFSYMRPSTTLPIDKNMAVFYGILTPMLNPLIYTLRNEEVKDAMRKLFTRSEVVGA
Summary of the method: as §1

UniProt Q9WU86 = target: T11, UniProt Q9WU86
T11 sequence (whole entry): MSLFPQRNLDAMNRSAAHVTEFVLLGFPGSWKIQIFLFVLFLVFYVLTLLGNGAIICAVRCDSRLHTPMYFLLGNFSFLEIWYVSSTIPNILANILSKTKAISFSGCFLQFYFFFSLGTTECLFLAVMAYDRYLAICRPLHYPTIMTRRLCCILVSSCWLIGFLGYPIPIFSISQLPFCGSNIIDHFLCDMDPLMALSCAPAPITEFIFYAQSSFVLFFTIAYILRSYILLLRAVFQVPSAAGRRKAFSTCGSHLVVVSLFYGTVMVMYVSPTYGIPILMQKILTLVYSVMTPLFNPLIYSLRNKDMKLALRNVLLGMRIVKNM
Summary of the method: as §1

Measured: odorant receptor agonist call

CCC(=O)O
inactive: UniProt Q8VGX8 | UniProt Q8VGY6 | UniProt Q8VGZ2 | UniProt Q8VGZ7 | UniProt Q8VH10 | UniProt Q8VH16 | UniProt Q8VH20 | UniProt Q8VH21 | UniProt Q924H8 | UniProt Q9EPN9 | UniProt Q9R0K2 | UniProt Q9WU86

CCCC(=O)C(C)=O
inactive: UniProt Q8VGX8 | UniProt Q8VGY6 | UniProt Q8VGZ2 | UniProt Q8VGZ7 | UniProt Q8VH10 | UniProt Q8VH16 | UniProt Q8VH20 | UniProt Q8VH21 | UniProt Q924H8 | UniProt Q9EPN9 | UniProt Q9R0K2 | UniProt Q9WU86

CC12CCC(CC1=O)C2(C)C (stereo not given)
inactive: UniProt Q8VGX8 | UniProt Q8VGY6 | UniProt Q8VGZ2 | UniProt Q8VGZ7 | UniProt Q8VH10 | UniProt Q8VH16 | UniProt Q8VH20 | UniProt Q8VH21 | UniProt Q924H8 | UniProt Q9EPN9 | UniProt Q9R0K2 | UniProt Q9WU86

CC(C)=CCCC(C)CCO (stereo not given)
inactive: UniProt Q8VGX8 | UniProt Q8VGY6 | UniProt Q8VGZ2 | UniProt Q8VGZ7 | UniProt Q8VH10 | UniProt Q8VH16 | UniProt Q8VH20 | UniProt Q8VH21 | UniProt Q924H8 | UniProt Q9EPN9 | UniProt Q9R0K2 | UniProt Q9WU86

CCCCC(C)=O
inactive: UniProt Q8VGX8 | UniProt Q8VGY6 | UniProt Q8VGZ2 | UniProt Q8VGZ7 | UniProt Q8VH10 | UniProt Q8VH16 | UniProt Q8VH20 | UniProt Q8VH21 | UniProt Q924H8 | UniProt Q9EPN9 | UniProt Q9R0K2 | UniProt Q9WU86
